Key:
[1] = biological target: T1, Sphingosine kinase 2 (Homo sapiens) (UniProt Q9NRA0); assay: Inhibition of N-terminal GST-fused sphingosine kinase 2 (1-618) expressed in baculovirus expression system assessed as inhibition of sphingosine phosphorylation after 1 hr by off-chip mobility shift assay; set-up: concentration or dose not given beside the values; conditions: concentration not given here
T1 sequence (whole entry): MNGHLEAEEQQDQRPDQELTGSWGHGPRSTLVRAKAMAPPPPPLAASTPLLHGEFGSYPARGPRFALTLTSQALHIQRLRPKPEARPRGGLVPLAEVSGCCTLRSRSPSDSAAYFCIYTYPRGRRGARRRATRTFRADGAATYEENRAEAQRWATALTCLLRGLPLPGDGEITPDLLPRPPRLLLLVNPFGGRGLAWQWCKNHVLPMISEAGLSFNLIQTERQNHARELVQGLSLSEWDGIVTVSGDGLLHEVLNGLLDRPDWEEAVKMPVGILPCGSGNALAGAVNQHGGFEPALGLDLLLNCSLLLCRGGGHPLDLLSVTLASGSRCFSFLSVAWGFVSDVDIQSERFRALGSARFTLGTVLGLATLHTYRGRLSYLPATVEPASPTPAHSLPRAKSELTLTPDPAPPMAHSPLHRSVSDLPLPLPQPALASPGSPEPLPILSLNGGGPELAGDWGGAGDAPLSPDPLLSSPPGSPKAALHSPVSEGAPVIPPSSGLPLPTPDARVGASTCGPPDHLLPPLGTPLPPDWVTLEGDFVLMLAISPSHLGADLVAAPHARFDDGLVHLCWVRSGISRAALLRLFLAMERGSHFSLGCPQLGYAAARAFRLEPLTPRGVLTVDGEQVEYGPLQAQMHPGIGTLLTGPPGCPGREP
Method in brief: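 Glutathione-sepharose-purified GST fusion tested over a concentration series (DMSO stock diluted fourfold in 20 mM HEPES pH 7.5, 0.01% Triton X-100, 2 mM DTT). Reaction: 1 μM sphingosine, 600 μM ATP, 5 mM MgCl2, 1 h at room temperature, n = 4. Electrophoretic P/(P+S) read-out normalized to controls; IC50 fitted.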

[2] = biological target: Sphingosine kinase 1 (Homo sapiens) (UniProt Q9NYA1); assay: Inhibition of N-terminal GST-fused sphingosine kinase 1 (1-384) expressed in baculovirus expression system assessed as inhibition of sphingosine phosphorylation after 1 hr by off-chip mobility shift assay; set-up: concentration or dose not given beside the values; conditions: concentration not given here
Method in brief: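 GST-fusion enzyme purified on glutathione sepharose. Compound series in DMSO diluted fourfold into 20 mM HEPES pH 7.5, 0.01% Triton X-100, 2 mM DTT. Reaction: 1 μM sphingosine, 25 μM ATP, 5 mM MgCl2, 1 h at room temperature (n = 4). Substrate and product separated electrophoretically; P/(P+S) ratio against no-enzyme and no-inhibitor controls; IC50 from concentration series.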

[3] = biological target: Protein kinase C gamma type (Homo sapiens) (UniProt P05129); assay: Inhibition of N-terminal GST-fused PKCgamma (1-697) expressed in baculovirus expression system at 30 uM after 1 hr by off-chip mobility shift assay relative to control
Method in brief: (§1)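 Enzymes purified by glutathione sepharose. DMSO compound stock diluted fourfold into 20 mM HEPES pH 7.5, 0.01% Triton X-100, 2 mM DTT, with phosphatidylserine (50 μg/mL), diacylglycerol (5 μg/mL) and 50 μM CaCl2. Reaction: 1 μM PKCθ substrate peptide (N-FL), 25 μM ATP, 5 mM MgCl2, 1 h at room temperature (n = 2). Read-out is electrophoretic P/(P+S) ratio, normalized to no-enzyme and no-inhibitor controls.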

[4] = biological target: T2, Protein kinase C zeta type (Homo sapiens) (UniProt Q05513); assay: Inhibition of N-terminal GST-fused PKCzeta (1-592) expressed in baculovirus expression system at 30 uM after 1 hr by off-chip mobility shift assay relative to control
T2 sequence (whole entry): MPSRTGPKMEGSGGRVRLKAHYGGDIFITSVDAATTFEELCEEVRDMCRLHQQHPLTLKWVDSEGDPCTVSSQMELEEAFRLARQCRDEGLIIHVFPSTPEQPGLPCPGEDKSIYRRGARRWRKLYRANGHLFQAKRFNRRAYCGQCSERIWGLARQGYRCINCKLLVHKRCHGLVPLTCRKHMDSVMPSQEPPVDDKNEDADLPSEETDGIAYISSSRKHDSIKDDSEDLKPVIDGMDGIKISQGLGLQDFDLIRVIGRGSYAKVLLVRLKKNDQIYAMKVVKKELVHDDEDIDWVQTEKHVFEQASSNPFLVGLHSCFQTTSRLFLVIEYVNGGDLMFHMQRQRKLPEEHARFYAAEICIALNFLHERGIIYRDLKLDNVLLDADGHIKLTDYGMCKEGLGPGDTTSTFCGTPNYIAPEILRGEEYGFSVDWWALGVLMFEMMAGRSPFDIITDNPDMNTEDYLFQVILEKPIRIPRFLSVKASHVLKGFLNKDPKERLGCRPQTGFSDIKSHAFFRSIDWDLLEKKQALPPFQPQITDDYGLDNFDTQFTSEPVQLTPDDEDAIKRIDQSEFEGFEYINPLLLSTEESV
Method in brief: (§2)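 No lipid cofactors and no calcium. Reaction buffer is 20 mM HEPES pH 7.5, 0.01% Triton X-100, 2 mM DTT, with 1 μM PKCθ substrate peptide (N-FL), 5 μM ATP and 5 mM MgCl2. Incubated 1 h at room temperature (n = 2). Electrophoretic mobility shift read-out of P/(P+S); normalized to no-enzyme and no-inhibitor controls.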

[5] = biological target: Protein kinase C eta type (Homo sapiens) (UniProt P24723); assay: Inhibition of N-terminal GST-fused PKCeta (1-683) expressed in baculovirus expression system at 30 uM after 1 hr by off-chip mobility shift assay relative to control
Method in brief: (§3)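 Buffer is HEPES pH 7.5 (20 mM), 0.01% Triton X-100, 2 mM DTT, with phosphatidylserine (50 μg/mL) and diacylglycerol (5 μg/mL) but no CaCl2. Reaction: 1 μM PKCθ substrate (N-FL), 25 μM ATP, 5 mM MgCl2, 1 h at room temperature, n = 2. Read-out is electrophoretic separation, P/(P+S) ratio, controls as 0% and 100% inhibition.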

[6] = biological target: Protein kinase C beta type (Homo sapiens) (UniProt P05771); assay: Inhibition of N-terminal GST-fused PKCbeta1 (1-671) expressed in baculovirus expression system at 30 uM after 1 hr by off-chip mobility shift assay relative to control; method in brief: as §1
[7] = biological target: T2, Protein kinase C zeta type (Homo sapiens); assay: Inhibition of N-terminal GST-fused PKCzeta (1-592) expressed in baculovirus expression system at 3 uM after 1 hr by off-chip mobility shift assay relative to control; method in brief: as §2
[8] = biological target: Protein kinase C alpha type (Homo sapiens) (UniProt P17252); assay: Inhibition of N-terminal GST-fused PKCalpha (1-672) expressed in baculovirus expression system at 30 uM after 1 hr by off-chip mobility shift assay relative to control; method in brief: as §1
[9] = biological target: T3, Protein kinase C epsilon type (Homo sapiens) (UniProt Q02156); assay: Inhibition of N-terminal GST-fused PKCepsilon (1-737) expressed in baculovirus expression system at 30 uM after 1 hr by off-chip mobility shift assay relative to control
T3 sequence (whole entry): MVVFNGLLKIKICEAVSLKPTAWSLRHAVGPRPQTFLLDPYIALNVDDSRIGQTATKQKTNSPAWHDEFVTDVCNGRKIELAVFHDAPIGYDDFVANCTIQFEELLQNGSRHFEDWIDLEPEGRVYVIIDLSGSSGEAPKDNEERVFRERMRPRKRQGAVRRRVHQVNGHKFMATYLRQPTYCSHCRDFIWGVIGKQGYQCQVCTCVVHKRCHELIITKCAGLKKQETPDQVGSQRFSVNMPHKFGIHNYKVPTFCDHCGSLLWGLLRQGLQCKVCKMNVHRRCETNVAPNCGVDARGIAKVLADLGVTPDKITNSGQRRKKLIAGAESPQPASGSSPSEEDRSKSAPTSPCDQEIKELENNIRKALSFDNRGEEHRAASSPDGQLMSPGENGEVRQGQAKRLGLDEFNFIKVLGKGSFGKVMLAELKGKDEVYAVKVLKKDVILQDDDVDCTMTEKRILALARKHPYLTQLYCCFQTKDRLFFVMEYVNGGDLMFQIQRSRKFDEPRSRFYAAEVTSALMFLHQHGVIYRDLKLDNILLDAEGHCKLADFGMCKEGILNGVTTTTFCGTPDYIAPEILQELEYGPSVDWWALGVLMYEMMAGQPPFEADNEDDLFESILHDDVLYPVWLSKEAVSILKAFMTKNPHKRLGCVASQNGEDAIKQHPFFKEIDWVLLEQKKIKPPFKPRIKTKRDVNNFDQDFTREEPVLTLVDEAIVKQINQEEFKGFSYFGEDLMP
Method in brief: (§4)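 Lipid-activated reactions (phosphatidylserine 50 μg/mL, diacylglycerol 5 μg/mL), no CaCl2. Buffer is 20 mM HEPES pH 7.5, 0.01% Triton X-100, 2 mM DTT, with 1 μM N-FL PKCθ substrate peptide, 10 μM ATP and 5 mM MgCl2. Incubated 1 h at room temperature, n = 2. Product ratio P/(P+S) from electrophoretic peak heights, scaled between no-enzyme (100%) and no-inhibitor (0%) controls.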

[10] = biological target: Protein kinase C theta type (Homo sapiens) (UniProt Q04759); assay: Inhibition of N-terminal GST-fused PKCtheta (1-706) expressed in baculovirus expression system at 30 uM after 1 hr by off-chip mobility shift assay relative to control; method in brief: as §3
[11] = biological target: Protein kinase C iota type (Homo sapiens) (UniProt P41743); assay: Inhibition of N-terminal GST-fused PKClota (1-587) expressed in baculovirus expression system at 3 uM after 1 hr by off-chip mobility shift assay relative to control
[12] = biological target: Protein kinase C beta type (Homo sapiens) (UniProt P05771); assay: Inhibition of N-terminal GST-fused PKCbeta2 (1-673) expressed in baculovirus expression system at 30 uM after 1 hr by off-chip mobility shift assay relative to control
Method in brief: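 Same buffer as the other conventional PKCs (20 mM HEPES pH 7.5, 0.01% Triton X-100, 2 mM DTT), with phosphatidylserine 50 μg/mL, diacylglycerol 5 μg/mL and 50 μM CaCl2. Reaction: 1 μM PKCθ substrate peptide (N-FL), 10 μM ATP, 5 mM MgCl2, 1 h at room temperature, duplicate. Substrate and product separated electrophoretically; inhibition from P/(P+S) versus no-enzyme and no-inhibitor controls.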

[13] = biological target: Protein kinase C delta type (Homo sapiens) (UniProt Q05655); assay: Inhibition of N-terminal GST-fused PKCdelta (1-676) expressed in baculovirus expression system at 30 uM after 1 hr by off-chip mobility shift assay relative to control; method in brief: as §4
[14] = biological target: Protein kinase C iota type (Homo sapiens) (UniProt P41743); assay: Inhibition of N-terminal GST-fused PKClota (1-587) expressed in baculovirus expression system at 30 uM after 1 hr by off-chip mobility shift assay relative to control

Protein kinase C delta type (Homo sapiens), sequence (Q05655 whole entry, looked up, the tested form may be a part): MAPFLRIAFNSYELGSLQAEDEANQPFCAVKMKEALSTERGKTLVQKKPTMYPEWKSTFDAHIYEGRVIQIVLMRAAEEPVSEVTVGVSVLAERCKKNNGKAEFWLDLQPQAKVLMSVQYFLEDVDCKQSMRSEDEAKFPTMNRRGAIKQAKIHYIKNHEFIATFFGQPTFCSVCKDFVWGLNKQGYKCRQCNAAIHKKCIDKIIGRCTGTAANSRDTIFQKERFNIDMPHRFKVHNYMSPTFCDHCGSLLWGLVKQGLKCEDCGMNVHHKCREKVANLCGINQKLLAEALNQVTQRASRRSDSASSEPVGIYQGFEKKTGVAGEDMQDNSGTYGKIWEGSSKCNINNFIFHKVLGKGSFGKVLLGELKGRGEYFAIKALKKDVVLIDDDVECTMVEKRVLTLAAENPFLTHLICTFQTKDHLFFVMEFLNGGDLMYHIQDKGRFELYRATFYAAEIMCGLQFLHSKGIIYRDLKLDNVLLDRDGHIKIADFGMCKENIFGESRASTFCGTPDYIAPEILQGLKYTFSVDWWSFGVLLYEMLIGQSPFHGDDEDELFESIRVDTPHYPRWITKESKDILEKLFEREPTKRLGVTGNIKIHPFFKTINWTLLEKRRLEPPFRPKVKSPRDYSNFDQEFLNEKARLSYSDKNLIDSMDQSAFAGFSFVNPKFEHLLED
Protein kinase C beta type (Homo sapiens), sequence (P05771 2-671 limits assumed): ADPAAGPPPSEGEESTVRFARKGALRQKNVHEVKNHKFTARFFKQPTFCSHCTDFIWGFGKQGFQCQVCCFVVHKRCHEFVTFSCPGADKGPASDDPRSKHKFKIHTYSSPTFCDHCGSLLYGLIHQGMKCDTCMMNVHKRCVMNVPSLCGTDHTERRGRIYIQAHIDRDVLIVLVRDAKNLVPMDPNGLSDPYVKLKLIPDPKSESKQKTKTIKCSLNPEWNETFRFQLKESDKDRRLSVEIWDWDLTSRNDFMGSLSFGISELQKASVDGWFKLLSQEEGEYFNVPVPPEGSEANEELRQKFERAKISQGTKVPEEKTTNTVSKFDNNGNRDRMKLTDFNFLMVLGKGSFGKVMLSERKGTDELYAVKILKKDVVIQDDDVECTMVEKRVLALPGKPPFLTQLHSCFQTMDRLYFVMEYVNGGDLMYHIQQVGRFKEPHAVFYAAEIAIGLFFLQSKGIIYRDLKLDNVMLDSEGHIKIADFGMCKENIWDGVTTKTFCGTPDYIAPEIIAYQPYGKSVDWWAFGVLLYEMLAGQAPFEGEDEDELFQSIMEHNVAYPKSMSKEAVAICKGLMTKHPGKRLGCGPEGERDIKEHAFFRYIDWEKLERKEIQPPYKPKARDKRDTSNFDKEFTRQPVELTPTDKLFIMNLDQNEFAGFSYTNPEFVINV
Protein kinase C theta type (Homo sapiens), sequence (Q04759 whole entry, looked up, the tested form may be a part): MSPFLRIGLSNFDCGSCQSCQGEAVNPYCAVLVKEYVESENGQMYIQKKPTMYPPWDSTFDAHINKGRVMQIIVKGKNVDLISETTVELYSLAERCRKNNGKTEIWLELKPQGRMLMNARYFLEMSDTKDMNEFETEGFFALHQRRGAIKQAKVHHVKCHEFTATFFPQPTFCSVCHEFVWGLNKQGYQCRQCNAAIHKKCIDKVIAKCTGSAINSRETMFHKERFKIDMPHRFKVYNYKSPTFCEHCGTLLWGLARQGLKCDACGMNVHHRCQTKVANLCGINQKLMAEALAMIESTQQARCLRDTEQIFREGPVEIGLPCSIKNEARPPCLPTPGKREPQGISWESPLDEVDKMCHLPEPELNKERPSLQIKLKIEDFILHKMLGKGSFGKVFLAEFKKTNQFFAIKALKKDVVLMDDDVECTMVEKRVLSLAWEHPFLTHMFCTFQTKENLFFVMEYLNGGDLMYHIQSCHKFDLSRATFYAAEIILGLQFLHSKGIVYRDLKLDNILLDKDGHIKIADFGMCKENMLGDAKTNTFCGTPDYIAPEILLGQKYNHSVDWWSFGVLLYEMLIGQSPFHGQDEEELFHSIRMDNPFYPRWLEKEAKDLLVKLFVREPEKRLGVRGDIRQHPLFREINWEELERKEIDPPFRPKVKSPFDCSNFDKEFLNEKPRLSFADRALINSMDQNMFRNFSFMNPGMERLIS
Sphingosine kinase 1 (Homo sapiens), sequence (Q9NYA1 whole entry, the tested form may be a part): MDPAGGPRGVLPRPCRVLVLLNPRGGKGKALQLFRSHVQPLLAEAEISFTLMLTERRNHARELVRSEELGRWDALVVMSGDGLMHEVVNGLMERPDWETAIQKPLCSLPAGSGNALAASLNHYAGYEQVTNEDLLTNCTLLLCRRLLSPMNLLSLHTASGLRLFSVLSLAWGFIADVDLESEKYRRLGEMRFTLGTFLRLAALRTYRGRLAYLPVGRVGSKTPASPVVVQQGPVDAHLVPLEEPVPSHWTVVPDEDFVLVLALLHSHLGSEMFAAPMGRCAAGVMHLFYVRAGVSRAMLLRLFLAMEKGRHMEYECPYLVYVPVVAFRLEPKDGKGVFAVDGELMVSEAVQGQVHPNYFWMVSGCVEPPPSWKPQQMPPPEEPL
Protein kinase C iota type (Homo sapiens), sequence (P41743 whole entry, looked up, the tested form may be a part): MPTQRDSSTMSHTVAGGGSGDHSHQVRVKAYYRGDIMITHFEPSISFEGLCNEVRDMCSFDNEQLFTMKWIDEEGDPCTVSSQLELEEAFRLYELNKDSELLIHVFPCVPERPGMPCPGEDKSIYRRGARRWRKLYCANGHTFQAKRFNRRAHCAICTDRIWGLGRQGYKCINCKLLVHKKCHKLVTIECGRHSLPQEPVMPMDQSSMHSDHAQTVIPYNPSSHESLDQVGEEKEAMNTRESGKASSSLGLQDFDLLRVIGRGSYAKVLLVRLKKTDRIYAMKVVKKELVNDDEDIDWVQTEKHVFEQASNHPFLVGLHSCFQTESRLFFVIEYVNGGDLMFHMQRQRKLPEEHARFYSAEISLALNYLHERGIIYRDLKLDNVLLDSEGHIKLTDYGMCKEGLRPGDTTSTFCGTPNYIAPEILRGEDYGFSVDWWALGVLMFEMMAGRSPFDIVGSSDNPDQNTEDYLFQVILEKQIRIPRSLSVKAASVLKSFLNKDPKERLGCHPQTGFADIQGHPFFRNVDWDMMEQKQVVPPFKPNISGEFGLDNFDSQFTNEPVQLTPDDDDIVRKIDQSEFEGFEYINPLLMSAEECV

Row | Structure (SMILES) | inhibition [1] [%] | inhibition [2] [%] | inhibition [3] [%] | inhibition [4] [%] | inhibition [5] [%] | inhibition [6] [%] | inhibition [7] [%] | inhibition [8] [%] | inhibition [9] [%] | inhibition [10] [%] | inhibition [11] [%] | inhibition [12] [%] | inhibition [13] [%] | inhibition [14] [%]
1 | CCCCCCCCCCCCCC[C@H]1OC[C@@H](N)[C@H]1O | 50 | 50 | – | – | – | – | – | – | – | – | – | – | – | –
2 | CCCCCCCCCCCCCC[C@@H]1OC[C@H](N)[C@@H]1O | 6.6 | 4.6 | 48.6 | 100 | 56.6 | 48.5 | 50 | 32.7 | 37.4 | 39.8 | 50 | 27.9 | 69.6 | 98.5
3 | CCCCCCCCCCCCCC[C@@H]1OC[C@@H](N)[C@@H]1O | 0.48 | 0.94 | 48.5 | 99.8 | 47 | 45.1 | 50 | 33.1 | 29.2 | 37.1 | 50 | 22.9 | 67.5 | 94.8
4 | CCCCCCCCCCCCCC[C@H]1OC[C@H](N)[C@@H]1O | 50 | 50 | – | – | – | – | – | – | – | – | – | – | – | –
5 | CCCCCCCCCCCCC/C=C/[C@@H](O)[C@H](CO)N(C)C | 50 | 50 | 49.2 | 99.1 | 43.8 | 68.5 | – | 35 | 40.4 | 47.1 | – | 44.3 | 83.9 | 100

Next, values leading:

Row | inhibition [1] [%] | inhibition [2] [%] | inhibition [3] [%] | inhibition [4] [%] | inhibition [5] [%] | inhibition [6] [%] | inhibition [7] [%] | inhibition [8] [%] | inhibition [9] [%] | inhibition [10] [%] | inhibition [11] [%] | inhibition [12] [%] | inhibition [13] [%] | inhibition [14] [%] | Structure (SMILES)
6 | 50 | 50 | – | – | – | – | – | – | – | – | – | – | – | – | CCCCCCCCCCCCCC[C@@H]1OC[C@@H](N)[C@H]1O
7 | 50 | 50 | – | – | – | – | – | – | – | – | – | – | – | – | CCCCCCCCCCCCCC[C@H]1OC[C@H](N)[C@H]1O
8 | 1.8 | 0.59 | 47.6 | 99.5 | 55.4 | 79.2 | 50 | 34 | 26.3 | 51.2 | 50 | 43.9 | 96.2 | 99.9 | CCCCCCCCCCCCCC[C@H]1OC[C@@H](N)[C@@H]1O
9 | 50 | 50 | – | – | – | – | – | – | – | – | – | – | – | – | CCCCCCCCCCCCCC[C@@H]1OC[C@H](N)[C@H]1O

From ChEMBL document CHEMBL1817577, “Pachastrissamine (jaspine B) and its stereoisomers inhibit sphingosine kinases and atypical protein kinase C” (Bioorg Med Chem, 2011)
